Experiments:
[1] = Phytotoxicity against 4-leaf stage Triticum aestivum (wheat) plants assessed as plant growth inhibition at 150 g ai/ha applied through spraying measured 30 days after compound treatment under greenhouse conditions; format: organism-based; conditions: in vivo, read-out: GI
[2] = Phytotoxicity against four-leaf stage Brassica napus (oilseed rape) plants assessed as plant growth inhibition at 150 g ai/ha applied through spraying measured 30 days after compound treatment under greenhouse conditions; format: organism-based; conditions: in vivo, read-out: GI
[3] = Phytotoxicity against four-leaf stage Zea mays cv. Anjou (maize) plants assessed as plant growth inhibition at 150 g ai/ha applied through spraying measured 30 days after compound treatment under greenhouse conditions; format: organism-based; conditions: in vivo, read-out: GI
[4] = Phytotoxicity against four-leaf stage Gossypium hirsutum (cotton) plants assessed as plant growth inhibition at 150 g ai/ha applied through spraying measured 30 days after compound treatment under greenhouse conditions; format: organism-based; conditions: in vivo, read-out: GI
[5] = Phytotoxicity against 4-leaf stage Glycine max (soybean) plants assessed as plant growth inhibition at 150 g ai/ha applied through spraying measured 30 days after compound treatment under greenhouse conditions; format: organism-based; conditions: in vivo, read-out: GI
[6] = Phytotoxicity against four-leaf stage Oryza sativa (rice) plants assessed as plant growth inhibition at 150 g ai/ha applied through spraying measured 30 days after compound treatment under greenhouse conditions; format: organism-based; conditions: in vivo, read-out: GI
[7] = Phytotoxicity against 4-leaf stage Glycine max (soybean) plants assessed as plant growth inhibition at 75 g ai/ha applied through spraying measured 30 days after compound treatment under greenhouse conditions; format: organism-based; conditions: in vivo, read-out: GI
Chenopodium album [8] = experiment: Post-emergence herbicidal activity against Chenopodium album seedlings assessed as plant growth inhibition at 75 g ai/ha measured 15 days after compound treatment under greenhouse conditions; format: functional; conditions: 360 h, read-out: GI
Chenopodium album [9] = experiment: Post-emergence herbicidal activity against Chenopodium album seedlings assessed as plant growth inhibition at 37.5 g ai/ha measured 15 days after compound treatment under greenhouse conditions; format: functional; conditions: 360 h, read-out: GI
Capsella bursa-pastoris = experiment: Post-emergence herbicidal activity against Capsella bursa-pastoris assessed as plant growth inhibition at 75 g ai/ha; format: functional; conditions: read-out: GI
In short: (§1)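 Compounds formulated as 100 g/L emulsifiable concentrates in DMF with Tween-80 as emulsifier, then diluted with water. Sprayed post-emergence onto pot-grown plants in a greenhouse, with broadleaf weeds at the 2-leaf stage and grasses at the 1-leaf stage. Clay soil with 1.6% organic matter and CEC 12.1 […]; relative humidity about 50%. Rate (g ai/ha) = active ingredient ÷ pot surface area. Untreated and DMF + Tween-80 solvent controls.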

Symphyotrichum subulatum = experiment: Post-emergence herbicidal activity against Symphyotrichum subulatum assessed as plant growth inhibition at 75 g ai/ha; format: functional; conditions: read-out: GI; in short: as §1
Boehmeria nivea = experiment: Post-emergence herbicidal activity against Boehmeria nivea assessed as plant growth inhibition at 75 g ai/ha; format: functional; conditions: read-out: GI; in short: as §1
Amaranthus spinosus = experiment: Post-emergence herbicidal activity against Amaranthus spinosus assessed as plant growth inhibition at 75 g ai/ha; format: functional; conditions: read-out: GI; in short: as §1
Eleusine indica = experiment: Post-emergence herbicidal activity against Eleusine indica assessed as plant growth inhibition at 75 g ai/ha; format: functional; conditions: read-out: GI; in short: as §1
Cerastium arvense = experiment: Post-emergence herbicidal activity against Cerastium arvense assessed as plant growth inhibition at 75 g ai/ha; format: functional; conditions: read-out: GI; in short: as §1
Veronica polita = experiment: Post-emergence herbicidal activity against Veronica polita assessed as plant growth inhibition at 75 g ai/ha; format: functional; conditions: read-out: GI; in short: as §1
Senna tora = experiment: Post-emergence herbicidal activity against Senna tora assessed as plant growth inhibition at 75 g ai/ha; format: functional; conditions: read-out: GI; in short: as §1
Alkekengi officinarum = experiment: Post-emergence herbicidal activity against Physalis alkekengi assessed as plant growth inhibition at 75 g ai/ha; format: functional; conditions: read-out: GI; in short: as §1
Phytolacca acinosa = experiment: Post-emergence herbicidal activity against Raddix phytolaccae assessed as plant growth inhibition at 75 g ai/ha; format: functional; conditions: read-out: GI; in short: as §1
Ammannia baccifera = experiment: Post-emergence herbicidal activity against Ammannia baccifera assessed as plant growth inhibition at 75 g ai/ha; format: functional; conditions: read-out: GI; in short: as §1
Ludwigia prostrata = experiment: Post-emergence herbicidal activity against Ludwigia prostrata assessed as plant growth inhibition at 75 g ai/ha; format: functional; conditions: read-out: GI; in short: as §1
Commelina communis = experiment: Post-emergence herbicidal activity against Commelina communis (Asiatic dayflower) assessed as plant growth inhibition at 75 g ai/ha; format: functional; conditions: read-out: GI; in short: as §1
Myosoton aquaticum = experiment: Post-emergence herbicidal activity against Myosoton aquaticum assessed as plant growth inhibition at 75 g ai/ha; format: functional; conditions: read-out: GI; in short: as §1
Sonchus asper = experiment: Post-emergence herbicidal activity against Sonchus asper assessed as plant growth inhibition at 75 g ai/ha; format: functional; conditions: read-out: GI; in short: as §1
Polygonum humifusum = experiment: Post-emergence herbicidal activity against Polygonum humifusum assessed as plant growth inhibition at 75 g ai/ha; format: functional; conditions: read-out: GI; in short: as §1
Solanum nigrum = experiment: Post-emergence herbicidal activity against Solanum nigrum (black nightshade) assessed as plant growth inhibition at 75 g ai/ha; format: functional; conditions: read-out: GI; in short: as §1
Chenopodium album [10] = experiment: Post-emergence herbicidal activity against Chenopodium album seedlings assessed as plant growth inhibition at 150 g ai/ha measured 15 days after compound treatment under greenhouse conditions; format: functional; conditions: 360 h, read-out: GI
Amaranthus retroflexus [11] = experiment: Post emergence herbicidal activity against Amaranthus retroflexus seedlings assessed as plant growth inhibition at 75 g ai/ha measured 15 days after compound treatment under greenhouse conditions; format: functional; conditions: 360 h, read-out: GI
Amaranthus retroflexus [12] = experiment: Post emergence herbicidal activity against Amaranthus retroflexus seedlings assessed as plant growth inhibition at 37.5 g ai/ha measured 15 days after compound treatment under greenhouse conditions; format: functional; conditions: 360 h, read-out: GI
Amaranthus retroflexus [13] = experiment: Post emergence herbicidal activity against Amaranthus retroflexus seedlings assessed as plant growth inhibition at 150 g ai/ha measured 15 days after compound treatment under greenhouse conditions; format: functional; conditions: 360 h, read-out: GI
Brassica juncea [14] = experiment: Post-emergence herbicidal activity against Brassica juncea seedlings assessed as plant growth inhibition at 75 g ai/ha measured 15 days after compound treatment under greenhouse conditions; format: functional; conditions: 360 h, read-out: GI
Brassica juncea [15] = experiment: Post-emergence herbicidal activity against Brassica juncea seedlings assessed as plant growth inhibition at 37.5 g ai/ha measured 15 days after compound treatment under greenhouse conditions; format: functional; conditions: 360 h, read-out: GI
Brassica juncea [16] = experiment: Post-emergence herbicidal activity against Brassica juncea seedlings assessed as plant growth inhibition at 150 g ai/ha measured 15 days after compound treatment under greenhouse conditions; format: functional; conditions: 360 h, read-out: GI
Setaria faberi [17] = experiment: Post-emergence herbicidal activity against Setaria faberi (Giant Foxtail) seedlings assessed as plant growth inhibition at 75 g ai/ha measured 15 days after compound treatment under greenhouse conditions; format: functional; conditions: 360 h, read-out: GI
Setaria faberi [18] = experiment: Post-emergence herbicidal activity against Setaria faberi (Giant Foxtail) seedlings assessed as plant growth inhibition at 37.5 g ai/ha measured 15 days after compound treatment under greenhouse conditions; format: functional; conditions: 360 h, read-out: GI
Setaria faberi [19] = experiment: Post-emergence herbicidal activity against Setaria faberi (Giant Foxtail) seedlings assessed as plant growth inhibition at 150 g ai/ha measured 15 days after compound treatment under greenhouse conditions; format: functional; conditions: 360 h, read-out: GI
Digitaria sanguinalis [20] = experiment: Post-emergence herbicidal activity against Digitaria sanguinalis (hairy crabgrass) seedlings assessed as plant growth inhibition at 75 g ai/ha measured 15 days after compound treatment under greenhouse conditions; format: functional; conditions: 360 h, read-out: GI
Digitaria sanguinalis [21] = experiment: Post-emergence herbicidal activity against Digitaria sanguinalis (hairy crabgrass) seedlings assessed as plant growth inhibition at 37.5 g ai/ha measured 15 days after compound treatment under greenhouse conditions; format: functional; conditions: 360 h, read-out: GI
Digitaria sanguinalis [22] = experiment: Post-emergence herbicidal activity against Digitaria sanguinalis (hairy crabgrass) seedlings assessed as plant growth inhibition at 150 g ai/ha measured 15 days after compound treatment under greenhouse conditions; format: functional; conditions: 360 h, read-out: GI
Echinochloa crus-galli [23] = experiment: Post emergence herbicidal activity against Echinochloa crus-galli (barnyard grass) seedlings assessed as plant growth inhibition at 75 g ai/ha measured 15 days after compound treatment under greenhouse conditions; format: functional; conditions: 360 h, read-out: GI
Echinochloa crus-galli [24] = experiment: Post emergence herbicidal activity against Echinochloa crus-galli (barnyard grass) seedlings assessed as plant growth inhibition at 37.5 g ai/ha measured 15 days after compound treatment under greenhouse conditions; format: functional; conditions: 360 h, read-out: GI
Echinochloa crus-galli [25] = experiment: Post emergence herbicidal activity against Echinochloa crus-galli (barnyard grass) seedlings assessed as plant growth inhibition at 150 g ai/ha measured 15 days after compound treatment under greenhouse conditions; format: functional; conditions: 360 h, read-out: GI
[26] = molecular target: T1, Protoporphyrinogen oxidase, chloroplastic (Nicotiana tabacum, UniProt O24163); experiment: Inhibition of Nicotiana tabacum (tobacco) recombinant PPO assessed as protoporphyrin IX formation at room temperature by fluorimetric assay
T1 sequence (O24163 whole entry): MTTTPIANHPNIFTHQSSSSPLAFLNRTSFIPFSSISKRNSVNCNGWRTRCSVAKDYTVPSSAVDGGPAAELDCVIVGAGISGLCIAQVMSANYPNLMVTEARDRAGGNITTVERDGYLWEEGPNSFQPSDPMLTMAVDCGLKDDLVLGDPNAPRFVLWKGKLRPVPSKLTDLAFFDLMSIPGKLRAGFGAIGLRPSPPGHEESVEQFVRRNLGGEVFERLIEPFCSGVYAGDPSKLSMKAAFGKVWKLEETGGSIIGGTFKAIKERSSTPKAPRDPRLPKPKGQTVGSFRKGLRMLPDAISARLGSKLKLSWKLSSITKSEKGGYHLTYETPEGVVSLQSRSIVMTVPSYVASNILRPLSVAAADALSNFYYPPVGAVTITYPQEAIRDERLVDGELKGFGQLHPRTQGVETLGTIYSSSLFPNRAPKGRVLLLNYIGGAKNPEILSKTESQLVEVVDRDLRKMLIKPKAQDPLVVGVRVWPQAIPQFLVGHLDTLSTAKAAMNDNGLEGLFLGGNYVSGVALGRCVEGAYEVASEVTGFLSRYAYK

Compound `Cc1nn(-c2cc(NS(C)(=O)=O)c(Cl)cc2Cl)c(=O)n1C(F)F` [SULFENTRAZONE] has an inhibition at 720 h [1] of 20%, an inhibition at 720 h [2] of 100% and an inhibition at 720 h [3] of 70%. It also gave an inhibition at 720 h [4] of 100%, an inhibition at 720 h [5] of 20% and an inhibition at 720 h [6] of 70%. It also gave an inhibition at 720 h [7] of 10%, an inhibition of growth at 75 g/ha (Chenopodium album [8]) of no less than 90% and an inhibition of growth at 37.5 g/ha (Chenopodium album [9]) of 60%. The inhibition of growth at 75 g/ha (Capsella bursa-pastoris) was 100%, the inhibition of growth at 75 g/ha (Symphyotrichum subulatum) was 100% and the inhibition of growth at 75 g/ha (Boehmeria nivea) was 100%. It also gave an inhibition of growth at 75 g/ha (Amaranthus spinosus) of 100%, an inhibition of growth at 75 g/ha (Eleusine indica) of 100% and an inhibition of growth at 75 g/ha (Cerastium arvense) greater than 90%. The inhibition of growth at 75 g/ha (Veronica polita) was 100%, the inhibition of growth at 75 g/ha (Senna tora) was greater than 90% and the inhibition of growth at 75 g/ha (Alkekengi officinarum) was 100%. The inhibition of growth at 75 g/ha (Phytolacca acinosa) was 100%, the inhibition of growth at 75 g/ha (Ammannia baccifera) was 100% and the inhibition of growth at 75 g/ha (Ludwigia prostrata) was 100%. The inhibition of growth at 75 g/ha (Commelina communis) was 100%, the inhibition of growth at 75 g/ha (Myosoton aquaticum) was greater than 90% and the inhibition of growth at 75 g/ha (Sonchus asper) was 100%. For the same compound, the inhibition of growth at 75 g/ha (Polygonum humifusum) was 100%, the inhibition of growth at 75 g/ha (Solanum nigrum) was 100% and the inhibition of growth at 150 g/ha (Chenopodium album [10]) was no less than 90%. For the same compound, the inhibition of growth at 75 g/ha (Amaranthus retroflexus [11]) was no less than 90%, the inhibition of growth at 37.5 g/ha (Amaranthus retroflexus [12]) was 80% and the inhibition of growth at 150 g/ha (Amaranthus retroflexus [13]) was no less than 90%. It also gave an inhibition of growth at 75 g/ha (Brassica juncea [14]) of no less than 90%, an inhibition of growth at 37.5 g/ha (Brassica juncea [15]) of 80% and an inhibition of growth at 150 g/ha (Brassica juncea [16]) of no less than 90%. For the same compound, the inhibition of growth at 75 g/ha (Setaria faberi [17]) was 80%, the inhibition of growth at 37.5 g/ha (Setaria faberi [18]) was 60% and the inhibition of growth at 150 g/ha (Setaria faberi [19]) was no less than 90%. The inhibition of growth at 75 g/ha (Digitaria sanguinalis [20]) was 50%, the inhibition of growth at 37.5 g/ha (Digitaria sanguinalis [21]) was less than 50% and the inhibition of growth at 150 g/ha (Digitaria sanguinalis [22]) was 60%. It also gave an inhibition of growth at 75 g/ha (Echinochloa crus-galli [23]) of no less than 90%, an inhibition of growth at 37.5 g/ha (Echinochloa crus-galli [24]) of 80% and an inhibition of growth at 150 g/ha (Echinochloa crus-galli [25]) of no less than 90%. It also gave a Ki [26] of 30 nM.
